# Data from ChEMBL document CHEMBL2093137, “WHO-TDR NTD Screening”.
# Experiments:
# Leishmania infantum = assay: WHO-TDR: Leishmaniasis; format: functional, organism-based, Mus musculus; conditions: Macrophage
# Procedure, shortened: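 The screened collection came from Life Chemicals: 10,000 diverse compounds selected after filtering for drug-likeness and reactive groups. Each was tested in a whole-organism assay against Leishmania infantum MHOM/MA(BE)/67 amastigotes inside murine peritoneal macrophages, using previously published standard procedures and a reference drug as positive control. Results are IC50 values for antiparasitic potency.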
# [1] = WHO-TDR: Cytotoxicity; format: toxicity, cell-based; conditions: human, MRC5 cells
# Onchocerca lienalis [2] = assay: (§1) WHO-TDR: Onchocerciasis; format: functional; parameters: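 at 12.5 µM on microfilariae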
# Procedure, shortened: (§2)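 Values are reported as percent inhibition and as IC50. They come from a whole-organism screen of a 10,000-compound diverse Life Chemicals library against microfilariae of Onchocerca ochengi or Onchocerca lienalis. The screen followed previously published standard procedures, with reference drugs as positive controls.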
# [3] = system: Trypanosoma brucei brucei; assay: WHO-TDR: Human African Trypanosomiasis (HAT); format: functional, organism-based; conditions: Squib-427
# Procedure, shortened: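 Screening used a 10,000-compound diverse library supplied by Life Chemicals and filtered for drug-likeness and reactive groups. Whole bloodstream-form parasites of Trypanosoma brucei Squib 427 strain were assayed according to previously published standard procedures, with reference drugs as positive controls. The reported measure is IC50, reflecting antiparasitic potency.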
# Plasmodium falciparum K1 = assay: WHO-TDR: Malaria; format: functional, organism-based, Homo sapiens; conditions: Erythrocyte
# Procedure, shortened: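 This whole-organism screen covered 10,000 drug-likeness-filtered and reactive-group-filtered compounds from Life Chemicals. The target was the Plasmodium falciparum K1 strain in human red blood cells, and the readout was antiplasmodial IC50.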
# Onchocerca lienalis [4] = assay: as §1; format: functional, organism-based; procedure, shortened: as §2
# Trypanosoma cruzi = assay: WHO-TDR: Chagas disease; format: functional, organism-based, Homo sapiens; conditions: MRC5
# Procedure, shortened: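 Whole-organism screen of a 10,000-compound diverse library from Life Chemicals, filtered for drug-likeness and reactive groups, against intracellular amastigotes of Trypanosoma cruzi Tulahuen CL2 beta-galactosidase strain grown in MRC-5SV2 human lung fibroblast host cells. The assay followed previously published standard procedures, with a reference drug as positive control. Antiparasitic potency is reported as IC50.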
# Brugia malayi [5] = assay: (§3) WHO-TDR: Lymphatic Filariasis; format: functional, organism-based;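 as to % Inhibition: tested at 10 µM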
# Procedure, shortened: (§4)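 Values are percent inhibition and IC50 from a whole-organism screen against Brugia malayi microfilariae. The compounds, 10,000 in all, came from a diverse Life Chemicals library filtered for drug-likeness and reactive groups.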
# Schistosoma mansoni [6] = assay: (§5) WHO-TDR: Schistosomiasis; format: functional; parameters: concentration or dose not given beside the values
# Procedure, shortened: (§6)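 Values are reported as percent inhibition and IC50. They come from a whole-organism screen of a 10,000-compound diverse Life Chemicals library against larval and/or adult worms of Schistosoma mansoni, Puerto Rican strain. The library had been filtered for drug-likeness and reactive groups.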
# Brugia malayi [7] = assay: as §3; format: functional; parameters: concentration or dose not given beside the values; procedure, shortened: as §4
# Brugia malayi [8] = assay: as §3; format: functional, organism-based; procedure, shortened: as §4; remark: listed apart in the source
# Brugia malayi [9] = assay: as §3; format: functional; parameters: concentration or dose not given beside the values; procedure, shortened: as §4; remark: listed apart in the source
# Schistosoma mansoni [10] = assay: as §5; format: functional, organism-based; procedure, shortened: as §6
IC50 (Leishmania infantum) [µg/mL],IC50 [3] [µg/mL],IC50 (Plasmodium falciparum K1) [µg/mL],IC50 (Onchocerca lienalis [4]) [µg/mL],IC50 (Brugia malayi [5]) [nM],IC50 (Brugia malayi [8]) [nM],IC50 (Schistosoma mansoni [10]) [µM],Compound,IC50 [1] [µg/mL],% Inhibition (Onchocerca lienalis [2]) [%],IC50 (Trypanosoma cruzi) [µg/mL],% Inhibition (Schistosoma mansoni [6]) [%],% Inhibition (Brugia malayi [7]) [%],% Inhibition (Brugia malayi [9]) [%]
1.9,0.309,0.564,0.344,,,,O=C(Nc1nc(-c2ccccn2)cs1)c1ccc(Cl)s1,4.39,100,< 0.0965,,,
0.484,0.478,0.572,,530,530,,CC(C)N1CCc2c(sc(NC(=O)c3cc4c(ccc5ccccc54)oc3=O)c2C(N)=O)C1,0.416,-1,0.149,0,100,100
0.782,0.367,4.75,1.42,,,,O=C(Nc1nc2c(s1)CSc1ccccc1-2)C1COc2ccccc2O1 (configuration not stated),2.62,100,0.502,100,33.33,0
4.73,0.473,4.54,,5180,4950,,O=C(COc1cccc2c1CCN(Cc1ccccc1F)C2=O)N1CCC(Cc2ccccc2)CC1,4.56,0,0.557,0,100,100
> 12,3.83,> 12,1.48,,,,CCn1nnc2c(N3CCN(C(c4ccccc4)c4ccccc4)CC3)ncnc21,> 12,100,3.62,0,0,
4.18,4.18,0.746,1.75,,,6.7,CCOC(=O)N1CCc2c(sc(NC(=O)c3nc4ccccc4s3)c2C(N)=O)C1,4.58,100,1.52,100,,
